Assay outcomes: PubChem BioAssay, several laboratories
C8 TRAIL sens = sensitizes caspase-8 expressing cells to TRAIL; NB7+C8 cells + TRAIL, ATPlite viability luminescence; inhibition (viability loss, TRAIL sensitization), % at 10 µM; actives 1% (n = 360,000);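 active = compounds causing at least 50% loss of cell viability in the single-dose screen, relative to plate controls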
STAT1 blocker = STAT1 signaling inhibition; inhibition, % at 5.5 µM; NIH 3T3 STAT1-luciferase reporter, IFN-gamma, luminescence; actives 0.35% (n = 200,000);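 active = inhibition above a set limit, the mean inhibition across all tested compounds plus 3 SD, cut at about 34% in these data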;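 also: 0% = IFN-gamma with DMSO and 100% = IFN-gamma with 300 µM nifuroxazide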
STAT3 blocker = reduces IL-6 driven STAT3 reporter signal. U3A cells, IL-6 STAT3-luciferase reporter, luminescence; host cell line lacks STAT1. inhibition, % at 5.5 µM. actives 0.89% (n = 190,000). AID 862;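 active = inhibition above the mean inhibition across all screened compounds plus 3 SD, cut at about 44% in these data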;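 also: 0% = DMSO only wells and 100% = 100 µM nifuroxazide control wells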
PPC-1+TRAIL kill = compounds killing PPC-1 cancer cells with TRAIL present (potentiator screen, no TRAIL-free arm). cell killing (% activity), % at 4 µM or 5 µM. actives 0.41% (n = 220,000). PPC-1 cells + TRAIL, ATPLite viability luminescence;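 active = cell killing above 50% in the first pass at 4 µM, then a duplicate retest at 5 µM averaging 50% or more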;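 also: plate controls were cells with TRAIL plus DMSO for no effect and medium-only wells lacking cells for full effect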
STAT3 act = increases IL-6 driven STAT3 reporter signal; U3A cells, IL-6 STAT3-luciferase reporter, luminescence; 100% = signal with IL-6 EC80 alone; activation (% of control), % at 5.6 µM; actives 0.91% (n = 190,000);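 active = activation above the screen-wide mean of compound activation plus 3 SD, cut at about 130% in these data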;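 also: 0% = background luminescence of wells with medium and substrate only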
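Test system: STAT3-luciferase reporter U3A cells; Detection: reporter luminescence signal; Times: 1 h compound pre-exposure, 6 h IL-6 stimulation, 37 °C; Benchmarks: IL-6-only high control; Also added: IL-6 stimulus at 33 ng/mL final.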
HSP90 refold inh = HSP90 refolding inhibition in rabbit reticulocyte lysate. luciferase refolding luminescence, 3 h. inhibition, % at 5.6 µM. actives 0.91% (n = 290,000). AID 1789;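 active = inhibition above the screen-wide mean plus 3 SD, computed separately per campaign, cut at about 16% in these data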;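 also: 0% = DMSO wells and 100% = 60 µM geldanamycin wells; inhibitors lower the luminescence because luciferase stays unfolded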
Numbers without * were called inactive; / = no result shown; ! = repeats disagree. Shown are actives, neighbours in structure and some others; about 2.3% of the full set was active somewhere.

SMILES	C8 TRAIL sens	STAT1 blocker	STAT3 blocker	PPC-1+TRAIL kill	STAT3 act	HSP90 refold inh
COc1ccc(S(=O)(=O)N(C)CC(=O)N2CCCCCC2)cc1	-14	/	/	/	/	0
CCOc1ccc(NC(=O)N2CCCC2C(=O)NCC2CCCO2)cc1 (stereo not given)	-12	-1	3	6	102	-2
Cc1ccc(-c2nc3cc(Cl)ccc3o2)cc1	31	-65	-40	-12	135*	-1
Cc1ccc2oc(-c3cccc(NC(=O)C4CCCO4)c3)nc2c1 (stereo not given)	16	-43	-9	23	110	9
CC(O)CC(=O)OC[C@]12CC[C@H]3[C@@](C)(CC[C@H]4C(C)(C)CCC[C@]34C)[C@@H]1CC(C1=CC(=O)OC1O)O2 (stereo not given in full)	86*	/	/	/	/	/
Cc1nc(C(=O)N2CCc3c([nH]c4ccccc34)C2c2cc(F)ccc2F)cs1 (stereo not given)	2	-1	-24	14	134*	-1
Cc1cccc(NC2=NC(C)(C)N=C(N)N2)c1	71*	-1	15	44	90	-2
CCN(CC)c1ccc(/C=N/NC(=O)c2ccco2)cc1	52*	-73	25	30	81	-1
COc1ccc(C2(CNC(=O)/C=C\c3ccco3)CCCC2)cc1OC	-4	-1	-18	11	120	2
CSc1ccccc1C(=O)OCC(=O)NCCN1C(=O)CSC1=O	-6	/	/	/	/	/
Cc1ccc2cc(/C=N/Nc3nc4ccccc4[nH]3)c(Cl)nc2c1	87*	6	-16	0	113	0
Cn1c(C(=O)NCCC2=CCCCC2)cc2c(=O)n3ccccc3nc21	60*	-8	14	19	91	1
O=C(Cn1c(=O)sc2ccccc21)Nc1ccccc1C(=O)O	-17	2	0	-11	104	-3
O=C(COC(=O)c1cccs1)Nc1ccccc1	-18	-1	6	18	97	3
O=C(c1ccccc1)c1coc2ccc(O)c(CN3CCOCC3)c12	-5	9	5	12	99	1
CCOc1ccc2nc(NC(=O)CN3CCC(n4nnc5cc(C(F)(F)F)ccc54)CC3)sc2c1	56*	4	13	13	92	3
CCOc1ccc(C(=O)Nc2nnn(CC)n2)cc1	37	-17	6	-4	97	16*
NC(CCc1ccccc1)c1csc(NC(=O)Nc2ccccc2Oc2ccccc2)n1 (stereo not given)	87*	/	/	/	/	/
COc1cc(OC)cc(OC)c1	-5	/	/	/	/	/
COc1ccc(C/C(C)=N/NC(=S)Nc2ccc(C(C)C)cc2)cc1	-19	0	-1	10	104	-1
O=C(OCc1nc2ccccc2s1)c1cccs1	24	-40	-57	34	151*	3
COCCN(C(=O)CSc1nnc(-c2ccc(C(C)(C)C)cc2)n1N)c1c(N)n(CC(C)C)c(=O)[nH]c1=O	-6	/	/	/	/	/
CCCCCCCCCCCCCCC[C@@H](O)[C@@H](N)CO	95*	/	/	/	/	/
CC1(C)OC2C(CO)OC(n3cnc4c(=S)nc(N)[nH]c43)C2O1 (stereo not given)	11	/	/	/	/	/
CC(=O)c1ccc(NC(=O)CSc2nc(N)c3cc4c(nc3n2)CCCC4)cc1	52*	-18	-8	23	105	-3
SMILES	C8 TRAIL sens	STAT1 blocker	STAT3 blocker	PPC-1+TRAIL kill	STAT3 act	HSP90 refold inh
Cc1ccc2sc(NNC(=O)c3cc(=O)c4ccccc4o3)nc2c1C	-18	-5	/	11	/	18*
O=c1c2ccccc2oc2ccc(-c3ccc4cc[nH]c4c3)cc12	53*	/	/	/	/	/
CCc1ccc(C2=NNC(=Nc3cccc(S(=O)(=O)N(C)C)c3)SC2)cc1	71*	-12	7	2	97	-1
O=Cc1c(-c2ccccc2)cc2oc3ccccc3cc1-2	51*	/	/	/	/	-3
COc1ccc(-c2cc(=O)c3c(O)c(OC)c(OC)c(OC)c3o2)cc1	1	/	/	/	/	/
COc1ccc(C(=O)/C(C#N)=N/Nc2ccc([N+](=O)[O-])cc2)cc1	40	37*	59*	47	54	-5
Cc1csc(NC(=O)c2cc3ccccc3o2)n1	65*	/	/	/	/	/
CSc1ccc(NC(=O)NCc2cccnc2)cc1	-6	/	/	/	/	4
CC(=O)N1CCN(C(=O)CSc2cc(C)c(Br)cc2C)CC1	9	/	/	/	/	1
Cc1cc(C(=O)NN=C2CCCCCCC2)c2ccccc2n1	4	/	/	/	/	/
O=C(O)c1cccc(Nc2nc(N3CCOCC3)nc(N3CCOCC3)n2)c1	-5	4	0	4	103	3
CCCCCCc1cc2cc(S(=O)(=O)c3ccc(F)c(Cl)c3)c(=O)oc2cc1O	52*	8	0	7	96	4
Cc1sc(NC(=O)c2cccc(N3C(=O)CCC3=O)c2)nc1-c1ccccc1	50*	/	/	/	/	/
Cc1cc(C)cc(Nc2nc3ccccc3c(=O)[nH]2)c1	5	-5	-10	14	109	1
Cc1cc(N/N=C/c2ccccc2Cl)nc(NCc2ccccc2)n1	57*	0	5	46	92	0
CCC1COC(c2cccn2Cc2ccccc2Cl)=N1 (stereo not given)	-5	5	11	-1	96	4
Cc1ccc(-c2nc(N/N=C/c3ccccc3[N+](=O)[O-])c3ccccc3n2)cc1	89*	-26	25	31	87	-2
Cc1ccc(S/C=C\C(=O)c2ccccc2)cc1	55*	5	-7	2	111	7
CN(C(=O)COC(=O)c1cnc(Cl)c(Cl)c1)C1CCCCC1	69*	/	/	/	/	/
CCN(CC)CCC(=O)N1C/C(=C/c2ccccc2)C(=O)/C(=C\c2ccccc2)C1	93*	/	/	/	/	/
COc1ccccc1C(=O)Nc1ccc2c(c1)OCO2	6	-35	-19	-11	124	2
Clc1ccc(/C=N/Nc2nnc(-c3ncc[nH]3)c3ccccc23)cc1	54*	-15	-17	28	116	-1
Cc1ccc(O)c(N=NC2=C(O)CC(C)(C)CC2=O)c1	63*	7	6	47	95	3
O=C(CSc1nccn1-c1ncc(C(F)(F)F)cc1Cl)c1ccc(Cl)cc1	7	-36	-101	17	197*	-1
O=[N+]([O-])c1c(Nc2ccccc2O)cc(Cl)c2nonc12	71*	/	/	/	/	3
CCN1CCN(Cc2ccc(NC(=O)c3ccc(C)c(NC(=O)c4cncc(-c5cccs5)c4)c3)cc2C(F)(F)F)CC1	70*	/	/	/	/	/
CC(C)(C)c1csc(NC(=O)Nc2ccccc2)n1	54*	-40	5	25	103	-4
CCCOc1ccc(/C=N/NC(=O)C(C)Sc2ccccn2)cc1OCC (stereo not given)	-5	-7	-7	1	106	0
